APJ agonist: agonists of human apelin receptor APJ, primary screen, CHO-K1 cells, PathHunter beta-arrestin, luminescence; AID 2520, 2010; 0% DMSO wells, 100% apelin; P35414; 330,000 compounds, 0.11% hits; activation, % at 20 µM;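 active means activation more than six SD over the plate average, tested at 20 µM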;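 further: 0% = DMSO alone and 100% = apelin-13 at 10 nM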
Target sequence (P35414 whole entry, looked up): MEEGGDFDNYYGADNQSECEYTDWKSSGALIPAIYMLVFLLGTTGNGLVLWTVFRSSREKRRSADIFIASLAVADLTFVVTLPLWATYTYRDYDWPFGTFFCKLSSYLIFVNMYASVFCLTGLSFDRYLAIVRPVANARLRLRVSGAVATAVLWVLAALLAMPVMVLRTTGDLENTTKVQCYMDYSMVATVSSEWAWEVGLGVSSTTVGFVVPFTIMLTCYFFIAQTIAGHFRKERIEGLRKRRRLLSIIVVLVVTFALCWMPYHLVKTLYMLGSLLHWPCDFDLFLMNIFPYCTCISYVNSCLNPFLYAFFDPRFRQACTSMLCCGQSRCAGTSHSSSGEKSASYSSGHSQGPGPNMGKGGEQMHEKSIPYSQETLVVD
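Test system: CHO-K1 APJ beta-arrestin complementation cell line | Compound: Single test compound dose, 20 µM final, 1% DMSO | Incubation: Compound 90 min 25 °C, reagent 1 h | Measured by: beta-gal luminescence | Read-out basis: APJ–arrestin association signal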
CXCR6 block: CXCR6 receptor inhibitors, primary screen, cell-based, beta-arrestin, luminescence, CHO-K1 PathHunter, 1536-well; 360,000 compounds, 0.36% hits; C-X-C chemokine receptor type 6 (Homo sapiens), O00574; inhibition, % at 20 µM; AID 602244, 2012; in the data active means inhibition above about 34%, passing the limit was not always enough;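 further: antagonist mode with CXCL16 agonist at 10 nM final; 0% = 10 nM CXCL16 with DMSO and 100% = unstimulated wells without agonist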
APJ antag: antagonists of human apelin receptor APJ, primary screen, CHO-K1 cells, beta-arrestin complementation, luminescence; inhibition, % at 20 µM; 330,000 compounds, 0.32% hits; AID 2521, 2010; P35414;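 active means inhibition above about 40% at 20 µM, limit read from the data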;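 further: cells challenged with 10 nM apelin-13 agonist together with compound; plate controls were apelin-13 plus DMSO wells for no effect and DMSO wells lacking apelin-13 for full effect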
EBI2 block: EBI2 receptor antagonists, beta-arrestin recruitment, primary screen, cell-based, luminescence, 7a,25-OHC stimulation, uHTS; AID 651636, 2012; 360,000 compounds, 0.81% hits; 7a,25-OHC stimulated; inhibition, % at 5 µM; G-protein coupled receptor 183 (Homo sapiens), P32249; in the data active means inhibition above about 38%;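 further: enzyme fragment complementation signal reports receptor beta-arrestin coupling in cells; 0% = agonist plus DMSO wells and 100% = wells without agonist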
CCR6 antagonist: CCR6 receptor antagonists, primary screen, cell-based, CHO-K1, luminescence, beta-arrestin, uHTS; C-C chemokine receptor type 6 (Homo sapiens), P51684; 340,000 compounds, 0.49% hits; AID 493098, 2011; inhibition, % at 20 µM; CHO-K1 CCR6 PathHunter beta-arrestin, CCL20-stimulated;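 active means compounds whose inhibition of the agonist-driven luminescence signal at 20 µM reaches about 50%, limit read from the data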;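 further: cells stimulated with CCL20 at 14 nM final; plate controls were DMSO with CCL20 for no effect and DMSO without agonist for full effect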
CXCR6 confirm: CXCR6 receptor antagonists, confirmation, cell-based, single concentration, beta-arrestin, luminescence. shares compounds with CXCR6 block. CHO-K1 CXCR6 PathHunter beta-arrestin. inhibition, % at 20 µM. 700 compounds, 65% hits;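 active means mean inhibition over four retests above 40%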;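 further: receptor stimulated with 10 nM CXCL16 agonist; beta-galactosidase fragment complementation upon beta-arrestin recruitment to receptor; plate controls were CXCL16 plus DMSO for no effect and DMSO without CXCL16 for full effect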
* = called active by the depositor; nt = not tested or not shown. The list is not random: actives were taken first. Their share in the collection is about 1.5%.

SMILES	APJ agonist	CXCR6 block	APJ antag	EBI2 block	CCR6 antagonist	CXCR6 confirm
C=CCN(C(=O)CSC1=NC(=O)CN1C(C)=O)c1nc(C)c(-c2ccccc2)s1	-3	40*	20	23	41	13
COc1nc(OCCNC(C)=O)nc(N(C)C)n1	-3	56*	1	-2	-2	4
O=C(COC(=O)c1ccc(OC(F)F)cc1)Nc1cccc(S(=O)(=O)NC2=NCCC2)c1	-4	-4	5	0	7	nt
COc1ccc(C(=O)N/N=C/c2cccc3cccnc23)cc1	-4	52*	12	4	23	60*
C=C(C)C1Cc2c(C)nn(-c3ccccc3)c2C1 (centres undefined)	-3	-6	13	-10	25	nt
O=C(Nc1ccc2c(c1)OCCO2)C1c2ccccc2OCC(=O)N1Cc1cccnc1 (centres undefined)	nt	2	nt	-4	nt	nt
COc1nccnc1NS(=O)(=O)c1ccc(NC(=O)c2cccc(C)c2)cc1	-5	-1	16	-4	3	nt
CC1=C(CO)C(=O)OC([C@@H](C)C2CC[C@H]3C4C[C@H]5O[C@]56[C@@H](O)C=CC(=O)[C@]6(C)C4CC[C@]23C)C1 (some centres undefined)	nt	44*	nt	55*	41	48*
O=C(OCC(O)COc1ccccc1)c1ccc([N+](=O)[O-])cc1 (centres undefined)	-2	-24	-2	-4	-6	nt
Cc1ccc(/C=C/c2ccc3cccc(O)c3n2)s1	1	36*	-23	0	52*	38
O=C(Cc1ccccc1[N+](=O)[O-])N1CCN(c2ccccc2F)CC1	-2	-7	-2	-1	-6	nt
COC(=O)c1ccc2c(c1)C(C)(C)C(/C=C/c1ccc(OC)c(OC)c1OC)=[N+]2C	-2	77*	2	21	56*	102*
CCn1c(=O)c2ccccc2n(Cc2cccc(C)c2)c1=O	-1	-2	15	6	15	nt
CCCC/C=C1/CCC(CN(C)C)C1=O (centres undefined)	nt	34*	nt	-1	52*	48*
COc1ccc(CCN2C(=O)C(Oc3ccccc3C)C2c2ccc3c(c2)OCO3)cc1OC (centres undefined)	-3	3	7	18	5	nt
COc1ccccc1C(C)Nc1ccc(S(=O)(=O)N2CCN(C)CC2)cc1[N+](=O)[O-] (centres undefined)	-3	13	-2	7	27	nt
CCc1nc(SCC(=O)Nc2ccccc2Cl)n[nH]1	0	-4	-23	-4	1	nt
Cc1nnc(NC(=O)c2cc(-c3ccncc3)nc3c(C)cccc23)s1	12	45*	-35	-5	-2	21
O=C(Nc1nccs1)c1sc2cc(Cl)ccc2c1Cl	-6	67*	31	16	73*	76*
CCCC(=O)OCCNc1cc(SCCC(=O)OC)c2nonc2c1[N+](=O)[O-]	-4	50*	20	-9	62*	63*
C[C@H](O)[C@@H]1C(=O)N2CCc3ccc(-c4ccccc4)cc3[C@@H]2C[C@@H]1N(C)C(=O)c1ccc(C#N)cc1	nt	-3	nt	7	19	nt
COc1ccccc1C(=O)OCc1c(-c2ccccc2)ncc2ccccc12	-2	31	9	0	19	nt
O=C(CCN1C(=O)c2cccc3cccc(c23)C1=O)Nc1ccccc1	-2	-4	0	-7	4	nt
COc1cccc(CN2CC(C(=O)NC3CCCCCC3)CCC2=O)c1 (centres undefined)	-4	-2	-7	14	8	nt
Cc1ccc(/C=C/C(=O)N2CC(C)CC(C)C2)o1 (centres undefined)	-1	76*	29	4	27	6
COCc1cc(=O)n2[nH]cc(-c3ccsc3)c2n1	-3	-5	17	-6	3	nt
CCOC(=O)N1CC=C2C(C#N)=C(N)C(C#N)(C#N)[C@H](c3ccc(OCC)c(OCC)c3)[C@H]2C1	-3	6	22	20	17	nt
COc1ccc(/C=C(/C(=O)c2cccs2)N2C=CC=CC2=C(C#N)C#N)cc1	nt	62*	nt	23	84*	57*
C=CC[C@H](CC(=O)N(CCO)Cc1ccccc1)C(=O)NC[C@H](OC(=O)[C@@H](CC=C)CC(=O)OC(C)(C)C)c1ccccc1	-7	51*	16	29	29	40
COc1ccc(N2CCN(Cc3nc(-c4ccccc4)no3)CC2)cc1	0	-8	13	4	-2	nt

Screens as filed in PubChem BioAssay.
